Laboratory results from ChEMBL document CHEMBL2069181, “In vitro and in vivo trypanosomicidal activity of pyrazole-containing macrocyclic and macrobicyclic polyamines: their action on acute and chronic phases of Chagas disease” (J Med Chem, 2012).
The source made the active and inactive calls.

Key:
Trypanosoma cruzi [1] = experiment: Trypanosomicidal activity against Trypanosoma cruzi SN3 epimastigote after 72 hrs by hemocytometric analysis; format: functional, organism-based; conditions: SN3, 72 h
Procedure, shortened: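 Exponential-phase SN3 epimastigotes (Grace's medium, 10% FBS, 28 °C) seeded at 5 × 10^4 parasites/well with compounds dissolved in MTL at 1, 10, 25, 50, 100 μM.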

Trypanosoma cruzi [2] = experiment: Trypanosomicidal activity against Trypanosoma cruzi SN3 anexic amastigote after 48 hrs by hemocytometric analysis; format: functional, organism-based; conditions: SN3, 48 h
Procedure, shortened: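 Axenic amastigotes obtained from epimastigotes after 3 days in supplemented M199 (10% FCS, pH 5.4, 37 °C).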

Trypanosoma cruzi [3] = experiment: Trypanosomicidal activity against Trypanosoma cruzi SN3 amastigote infected in Vero cells after 72 hrs by Giemsa staining method; format: functional, organism-based
Procedure, shortened: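 Vero cells seeded at 1 × 10^4/well on coverslips, grown 2 days, infected with metacyclic forms (10:1) for 24 h, washed, then treated at 1–100 μM for 72 h in RPMI/10% FBS. Amastigote reduction scored on methanol-fixed Giemsa-stained slides; four determinations; IC50.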

Vero = experiment: Cytotoxicity against African green monkey Vero cells assessed as cell viability after 72 hrs by flow cytometric analysis; format: cell-based; conditions: Chlorocebus sabaeus
Procedure, shortened: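 Vero cells grown in RPMI with 10% inactivated FBS at 37 °C, 5% CO2, seeded at 1 × 10^5 cells/mL, grown 2 days, then exposed to 1–100 μM compound for 72 h. Viability measured by flow cytometry; IC50 by linear regression.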

[4] = Selectivity index, ratio of IC50 for Vero cells to IC50 for Trypanosoma cruzi epimastigote; format: toxicity, cell-based; conditions: monkey, Vero cells versus Trypanosoma cruzi epimastigotes; read-out: Ratio IC50
[5] = Selectivity index, ratio of IC50 for Vero cells to IC50 for Trypanosoma cruzi anexic amastigote; format: toxicity, cell-based; conditions: monkey, Vero cells versus Trypanosoma cruzi axenic amastigotes; read-out: Ratio IC50
[6] = Selectivity index, ratio of IC50 for Vero cells to IC50 for Trypanosoma cruzi intracellular amastigote infected in Vero cells; format: toxicity, cell-based; conditions: monkey; read-out: Ratio IC50
Trypanosoma cruzi [7] = experiment: Trypanosomicidal activity against Trypanosoma cruzi infected in Vero cells assessed as reduction in rate of infection after 10 days by Giemsa staining method; format: functional; design: scale not given: the % may be the effect or the level left
Procedure, shortened: (§1)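 Vero cells infected with metacyclic forms (10:1); compounds at IC25 added at infection for 12 h at 37 °C, then washed out and cultures grown 10 days with medium renewed every 48 h. Infected cells and amastigotes per cell counted in >100 host cells on Giemsa-stained slides; trypomastigotes in medium counted; mean of four determinations.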

Trypanosoma cruzi [8] = experiment: Trypanosomicidal activity against Trypanosoma cruzi infected in Vero cells assessed as reduction in amastigotes per infected Vero cells after 6 days by Giemsa staining method; format: functional; design: scale not given: the % may be the effect or the level left
Trypanosoma cruzi [9] = experiment: Trypanosomicidal activity against Trypanosoma cruzi infected in Vero cells assessed as reduction in trypomastigotes in culture medium after 10 days by Giemsa staining method; format: functional; design: scale not given: the % may be the effect or the level left; procedure, shortened: as §1
[10] = Inhibition of Trypanosoma cruzi epimastigotes Fe-SOD by NBT reduction assay
Procedure, shortened: (§2)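 Enzyme from epimastigotes grown without FBS (excreted Fe-SOD), sonicated in STE buffer pH 7.8, centrifuged, supernatant protein by Bradford; human erythrocyte CuZn-SOD for comparison. NBT reduction by superoxide (Beyer–Fridovich): methionine, NBT, Triton X-100, riboflavin, homogenate plus compound; A560 read before and after 10 min UV illumination with stirring. Five separate determinations; Newman–Keuls test against control.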

Mus musculus [11] = experiment: Toxicity in BALB/c mouse liver infected with Trypanosoma cruzi assessed as granulomas with limphocitic infiltration at 5 mg/kg, ip after 120 days postinfection by Histopathological analysis; format: organism-based; design: dose 5 mg/kg, route intraperitoneal; conditions: in vivo, 2880 h
Procedure, shortened: (§3)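 Livers removed at 120 days postinfection, fixed in 10% buffered formalin, paraffin-embedded, 4–5 μm sections stained with H&E and Masson's trichrome. Blinded scoring of at least 30 fields per slide, 0 (none) to 5 (severe).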

Mus musculus [12] = experiment: Toxicity in BALB/c mouse liver infected with Trypanosoma cruzi assessed as delocalized hepatic destruction at 5 mg/kg, ip after 120 days postinfection by Histopathological analysis; format: organism-based; design: dose 5 mg/kg, route intraperitoneal; conditions: in vivo, 2880 h; procedure, shortened: as §3
Mus musculus [13] = experiment: Toxicity in BALB/c mouse liver infected with Trypanosoma cruzi assessed as blood vessels with thickened walls at 5 mg/kg, ip after 120 days postinfection by Histopathological analysis; format: organism-based, Blood vessel; design: dose 5 mg/kg, route intraperitoneal; conditions: in vivo, 2880 h; procedure, shortened: as §3
Mus musculus [14] = experiment: Toxicity in BALB/c mouse liver infected with Trypanosoma cruzi assessed as lymphocytic infiltrations in portal tracts at 5 mg/kg, ip after 120 days postinfection Histopathological analysis; format: organism-based; design: dose 5 mg/kg, route intraperitoneal; conditions: in vivo, 2880 h; procedure, shortened: as §3
Mus musculus [15] = experiment: Toxicity in BALB/c mouse liver infected with Trypanosoma cruzi assessed as intestinal hemorrhage at 5 mg/kg, ip after 120 days postinfection by Histopathological analysis; format: organism-based; design: dose 5 mg/kg, route intraperitoneal; conditions: in vivo, 2880 h; procedure, shortened: as §3
Mus musculus [16] = experiment: Toxicity in BALB/c mouse liver infected with Trypanosoma cruzi assessed as hepatic destruction in portal tracts at 5 mg/kg, ip after 120 days postinfection by Histopathological analysis; format: organism-based; design: dose 5 mg/kg, route intraperitoneal; conditions: in vivo, 2880 h; procedure, shortened: as §3
Mus musculus [17] = experiment: Toxicity in BALB/c mouse liver infected with Trypanosoma cruzi assessed as necrotic cells in portal tracts at 5 mg/kg, ip after 120 days postinfection by Histopathological analysis; format: organism-based; design: dose 5 mg/kg, route intraperitoneal; conditions: in vivo, 2880 h; procedure, shortened: as §3
Trypanosoma cruzi [18] = experiment: Trypanosomicidal activity against Trypanosoma cruzi epimastigotes assessed as intense vacuolization of protozoan cells by TEM analysis; format: functional, organism-based
Trypanosoma cruzi [19] = experiment: Trypanosomicidal activity against Trypanosoma cruzi epimastigotes assessed as very electron dense protozoan cells by TEM analysis; format: functional, organism-based
Trypanosoma cruzi [20] = experiment: Trypanosomicidal activity against Trypanosoma cruzi epimastigotes assessed as distorted shape of protozoan cells by TEM analysis; format: functional, organism-based
Trypanosoma cruzi [21] = experiment: Inhibition of Trypanosoma cruzi epimastigotes Fe-SOD at 50 ug/ml by NBT reduction assay; procedure, shortened: as §2
Trypanosoma cruzi [22] = experiment: Inhibition of Trypanosoma cruzi epimastigotes Fe-SOD at 25 ug/ml by NBT reduction assay; procedure, shortened: as §2
Trypanosoma cruzi [23] = experiment: Antitrypanosomal activity against Trypanosoma cruzi infected in BALB/c mouse assessed as reduction in parasitemia at 1 mg/kg, ip dosed for 5 days measured on day 30 post infection; format: functional; design: scale not given: the % may be the effect or the level left; conditions: route intraperitoneal
Procedure, shortened: (§4)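 Female BALB/c mice infected with trypomastigotes, dosed ip at 1 mg/kg/day on days 5–10 postinfection; vehicle controls. Mandibular vein blood (5 μL) diluted in citrate/lysis buffer pH 7.2; parasites counted under immersion objective every 2 days from day 5 to 30, as parasites/mL.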

Trypanosoma cruzi [24] = experiment: Antitrypanosomal activity against Trypanosoma cruzi infected in BALB/c mouse assessed as reduction in trypomastigotes at 1 mg/kg, ip dosed for 5 days measured on day 14 post infection; format: functional, organism-based; design: dose 1 mg/kg; procedure, shortened: as §4
Trypanosoma cruzi [25] = experiment: Trypanosomicidal activity against Trypanosoma cruzi epimastigotes assessed as inhibition of succinate metabolite excretion after 96 hrs by NMR analysis; format: functional
Procedure, shortened: (§5)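 Epimastigotes (5 × 10^5 cells/mL) exposed to IC25 of compound for 96 h at 28 °C; supernatant after centrifugation analysed by 1H NMR with DSS reference, compared against untreated cultures.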

Trypanosoma cruzi [26] = experiment: Trypanosomicidal activity against Trypanosoma cruzi epimastigotes assessed as inhibition of acetate metabolite excretion after 96 hrs by NMR analysis; format: functional; procedure, shortened: as §5
[27] = molecular target: Superoxide dismutase [Cu-Zn], SOD1 (Homo sapiens) (UniProt P00441); experiment: Activity of human erythrocyte Cu-Zn SOD by NBT reduction assay
Trypanosoma cruzi [28] = experiment: Antitrypanosomal activity against Trypanosoma cruzi infected in BALB/c mouse assessed as reduction in anti-organism antibody at 1 mg/kg, ip dosed for 5 days measured on day 40 to 120 post infection; format: functional, organism-based; design: dose 1 mg/kg
Procedure, shortened: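 Infected female BALB/c mice given 1 mg/kg/day ip for 5 days. Serum (1:50 in PBS) on days 40 and 120 tested by ELISA against excreted epimastigote Fe-SOD antigen; absorbance 490 nm, cutoff = negative-control mean + 3 SD; change is day-120 minus day-40 absorbance.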

Trypanosoma cruzi [29] = experiment: Antitrypanosomal activity against Trypanosoma cruzi infected in BALB/c mouse assessed as survival rate at 1 mg/kg, ip dosed for 5 days; format: functional; conditions: 120 h, route intraperitoneal
Procedure, shortened: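 Female BALB/c mice were infected with trypomastigotes of T. cruzi SN3 strain (Colombian R. prolixus isolate). Dosing was ip at 1 mg/kg/day for 5 consecutive days, on days 5–10 postinfection. Controls were infected mice given vehicle only, plus uninfected groups. Mortality was followed over the acute phase (first 30 days) and the chronic phase (days 40–120 postinfection).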

Trypanosoma cruzi [30] = experiment: Trypanosomicidal activity against Trypanosoma cruzi epimastigotes assessed as reservosomes in cytoplasm by TEM analysis; format: functional, organism-based
Trypanosoma cruzi [31] = experiment: Trypanosomicidal activity against Trypanosoma cruzi epimastigotes assessed as altered nucleus by TEM analysis; format: functional, organism-based
Trypanosoma cruzi [32] = experiment: Inhibition of Trypanosoma cruzi epimastigotes Fe-SOD at 10 ug/ml by NBT reduction assay; procedure, shortened: as §2
Trypanosoma cruzi [33] = experiment: Trypanosomicidal activity against Trypanosoma cruzi epimastigotes assessed as inhibition of L-lactate metabolite excretion after 96 hrs by NMR analysis; format: functional; procedure, shortened: as §5
[34] = Selectivity ratio of IC50 for Trypanosoma cruzi epimastigotes Fe-SOD to IC50 for human erythrocyte Cu-Zn SOD

Chain of Superoxide dismutase [Cu-Zn], SOD1 (Homo sapiens) (P00441 whole entry, looked up): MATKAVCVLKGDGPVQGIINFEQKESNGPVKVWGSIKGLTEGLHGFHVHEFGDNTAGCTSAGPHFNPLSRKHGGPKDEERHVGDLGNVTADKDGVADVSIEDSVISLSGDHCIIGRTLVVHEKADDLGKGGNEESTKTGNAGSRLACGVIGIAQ

SMILES	inhibition (Trypanosoma cruzi [21]) [%]	IC50 (Trypanosoma cruzi [1]) [µM]	IC50 (Trypanosoma cruzi [2]) [µM]	IC50 (Trypanosoma cruzi [3]) [µM]	IC50 (Vero) [µM]	selectivity ratio [4]	selectivity ratio [5]	selectivity ratio [6]	Activity (Trypanosoma cruzi [7]) [%]	Activity (Trypanosoma cruzi [8]) [%]	Activity (Trypanosoma cruzi [9]) [%]	IC50 [10] [µM]	Activity (Mus musculus [11])	Activity (Mus musculus [12])	Activity (Mus musculus [13])	Activity (Mus musculus [14])	Activity (Mus musculus [15])	Activity (Mus musculus [16])	Activity (Mus musculus [17])	Activity (Trypanosoma cruzi [23]) [%]	also measured
Cl.c1ccc(Cn2nc3cc2CNCCNCCNCc2cc(n(Cc4ccccc4)n2)CNCCNCCNC3)cc1	98	16.5	10	13.8	195	11.8	19.5	14.2	>50	26	34	28.7	Toxic	Non-toxic	Toxic	Toxic	Toxic	Non-toxic	Non-toxic	16	Activity (Trypanosoma cruzi [18]): Active; Activity (Trypanosoma cruzi [19]): Active; Activity (Trypanosoma cruzi [20]): Active; inhibition (Trypanosoma cruzi [22]): 70%; Activity (Trypanosoma cruzi [24]): Active; inhibition (INH) (Trypanosoma cruzi [25]): 19%; inhibition (INH) (Trypanosoma cruzi [26]): 23%; Activity [27]: 23.4 U/mg
O=C(Cn1ccnc1[N+](=O)[O-])NCc1ccccc1 [BENZNIDAZOLE]	–	–	18.9	23.3	–	–	–	–	23	13	46	–	Toxic	Toxic	Non-toxic	Non-toxic	Toxic	Toxic	Toxic	26	Activity (Trypanosoma cruzi [28]): Active; inhibition (INH) (Trypanosoma cruzi [26]): -6%; survival at 1 mg/kg (Trypanosoma cruzi [29]): 80%
Cl.Cn1nc2cc1CNCCNCCNCc1cc(n(C)n1)CNCCNCCNC2	98	1.3	8.8	6.5	178	137	20.3	27.5	80	42	64	4.2	Non-toxic	Non-toxic	Toxic	Non-toxic	Non-toxic	Non-toxic	Non-toxic	39	Activity (Trypanosoma cruzi [18]): Active; Activity (Trypanosoma cruzi [30]): Active; Activity (Trypanosoma cruzi [31]): Active; inhibition (Trypanosoma cruzi [22]): 70%; inhibition (Trypanosoma cruzi [32]): 75%; Activity (Trypanosoma cruzi [24]): Active; Activity (Trypanosoma cruzi [28]): Active; inhibition (INH) (Trypanosoma cruzi [25]): 70%; inhibition (INH) (Trypanosoma cruzi [26]): 15%; inhibition (INH) (Trypanosoma cruzi [33]): 58%; Ratio IC50 [34]: 23; Activity [27]: 23.4 U/mg

Now from value to molecule, other results behind:

inhibition (Trypanosoma cruzi [21]) [%]	SMILES	IC50 (Trypanosoma cruzi [1]) [µM]	IC50 (Trypanosoma cruzi [2]) [µM]	IC50 (Trypanosoma cruzi [3]) [µM]	IC50 (Vero) [µM]	selectivity ratio [4]	selectivity ratio [5]	selectivity ratio [6]	Activity (Trypanosoma cruzi [7]) [%]	Activity (Trypanosoma cruzi [8]) [%]	Activity (Trypanosoma cruzi [9]) [%]	IC50 [10] [µM]	Activity (Mus musculus [11])	Activity (Mus musculus [12])	Activity (Mus musculus [13])	Activity (Mus musculus [14])	Activity (Mus musculus [15])	Activity (Mus musculus [16])	Activity (Mus musculus [17])	Activity (Trypanosoma cruzi [23]) [%]	also measured
65	CCCCCCCCN1CCNCc2cc([nH]n2)CNCCN(CCCCCCCC)CCNCc2cc(n[nH]2)CNCC1	46.4	20.8	18.4	21.5	0.5	1	1.1	–	–	–	44.6	–	–	–	–	–	–	–	–	Activity [27]: 23.4 U/mg
98	Cl.c1c2n[nH]c1CNCCN1CCNCc3cc(n[nH]3)CNCCN(CCNC2)CCNCc2cc([nH]n2)CNCC1	1.3	7.2	6.2	149	115	20.7	24	74	50	70	30.8	Non-toxic	Non-toxic	Non-toxic	Non-toxic	Non-toxic	Toxic	Non-toxic	53	Activity (Trypanosoma cruzi [18]): Active; Activity (Trypanosoma cruzi [19]): Active; Activity (Trypanosoma cruzi [20]): Active; inhibition (Trypanosoma cruzi [22]): 70%; Activity (Trypanosoma cruzi [24]): Active; Activity (Trypanosoma cruzi [28]): Active; inhibition (INH) (Trypanosoma cruzi [25]): 7%; inhibition (INH) (Trypanosoma cruzi [26]): 22%; Activity [27]: 23.4 U/mg
